High-throughput results deposited in PubChem by several laboratories.
In the library only some 1.8% were active in any assay of this set; here they are far more common.
HNF4A DNA FP: change in binding of human HNF4 alpha to DNA; P41235; HNF4a-FITC DNA binding, fluorescence polarization, 1 h; activity change, % at 10 µM; actives 0.3% (n = 360,000); in the data active = activity change above about 30%, passing the limit was not always enough
Target sequence (P41235 whole entry, looked up): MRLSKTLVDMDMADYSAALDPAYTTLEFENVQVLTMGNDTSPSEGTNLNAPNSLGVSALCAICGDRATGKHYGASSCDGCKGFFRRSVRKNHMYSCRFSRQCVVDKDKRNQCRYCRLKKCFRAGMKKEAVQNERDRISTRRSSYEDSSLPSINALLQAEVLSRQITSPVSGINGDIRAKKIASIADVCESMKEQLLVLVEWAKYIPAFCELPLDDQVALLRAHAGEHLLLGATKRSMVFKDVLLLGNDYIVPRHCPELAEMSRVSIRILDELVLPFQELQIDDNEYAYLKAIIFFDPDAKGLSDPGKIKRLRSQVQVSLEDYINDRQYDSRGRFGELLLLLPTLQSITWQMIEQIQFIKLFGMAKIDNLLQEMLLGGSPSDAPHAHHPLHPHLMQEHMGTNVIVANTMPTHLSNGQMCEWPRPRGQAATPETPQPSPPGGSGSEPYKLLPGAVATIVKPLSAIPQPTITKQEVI
SENP1 FRET inh: inhibitors of human SENP1 SUMO protease catalytic domain; inhibition, % at 10 µM; actives 0.21% (n = 360,000); Q9P0U3; recombinant SENP1 catalytic domain, CyPet-SUMO1-YPet FRET cleavage;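 active = inhibition at least 30% at 10 µM, raw YFP signal under a set limit, fluorescence ratio 0.5 to 1.5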;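 note: 0% = enzyme with DMSO and 100% = no enzyme wells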
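Test system: human SENP1 catalytic domain; medium: Tris pH 8 buffer plus EDTA, NaCl, BME, BSA, NP40, catalase; incubation: 50 min reaction at room temperature; technique: FRET, CFP and YFP emission; controls: no-enzyme low control and enzyme-plus-DMSO high control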
SUMO HTRF inh: blocks human SUMOylation mediated by UBC9 | P63279 | HTRF SUMOylation assay, SAE1/SAE2 + UBC9, in vitro | inhibition, % at 35 µM | actives 0.36% (n = 290,000) | AID 2006; in the data active = inhibition above about 50%, passing the limit was not always enough
Target sequence (P63279 whole entry, looked up): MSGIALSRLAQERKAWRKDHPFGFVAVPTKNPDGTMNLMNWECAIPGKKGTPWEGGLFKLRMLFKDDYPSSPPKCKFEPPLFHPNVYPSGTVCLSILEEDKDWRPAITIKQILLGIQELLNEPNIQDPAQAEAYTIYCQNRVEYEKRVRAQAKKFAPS
CSN deneddyl inh: blocks human CSN-mediated cullin deneddylation | inhibition, % at 12.5 µM | Q92905 | AID 651999 | actives 0.38% (n = 360,000) | Purified CSN, SCF-Nedd8-OG deneddylation, fluorescence polarization;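 active = pattern-corrected inhibition above about 35%, with an unprinted fluorescence ratio check between 0.5 and 1.5, limit read from the data, passing the limit was not always enough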;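 note: 0% = enzyme with substrate and 100% = substrate without enzyme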
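Schedule: reaction 90 min, room temperature / Assay system: HEK293T-derived human Csn5 enzyme / Input: Csn5 at 0.24 nM final / Measure: inhibition of Csn5 cleavage, % / Control set: substrate-only high control, full reaction low control / Technique: fluorescence polarization of the substrate / Buffer or medium: Tris/NaCl/DTT buffer, pH 7.5 / Reagent: SCFSkp2-Nedd8OG substrate at 10 nM final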
TPT1 inh: blocks Candida albicans tRNA 2'-phosphotransferase. actives 0.81% (n = 300,000). recombinant caTPT1, FP RNA substrate dephosphorylation. inhibition, % at 5 µM;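 active = inhibition above the mean of all tested compounds plus 3 SD, set per screening campaign, cut at about 24% in these data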;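 note: plate controls were DMSO alone for no effect and ferristatin control at 100 nM for full effect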
Rpn11 block: blocks the human proteasome subunit Rpn11; human 26S proteasome, Ub4-pepOG fluorescence polarization; 20S core pre-blocked with epoxomicin; O00487; actives 0.59% (n = 360,000); calls only at 20 µM;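 active = inhibition at 20 µM, scaled to each plate's controls, above about 33%, limit read from the data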
TPT1 inh confirm: confirmation of Candida albicans TPT1 inhibitors. shares compounds with TPT1 inh. recombinant caTPT1, fluorescence polarization, RNase T1 coupled. inhibition, % at 5 µM. actives 74% (n = 2,400);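 active = inhibition above the primary screen limit, the mean inhibition of all tested compounds plus 3 SD, cut at about 25% in these data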
RNase T1 counter: RNase T1 inhibition in TPT1 counter-screen; actives 83% (n = 2,400); inhibition, % at 5 µM; AID 2153; RNase T1 cleavage, fluorescence polarization, 1536-well; shares compounds with TPT1 inh;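 active = inhibition above the solvent-only control well mean plus 3 SD, limit set per screening run, cut at about 23% in these data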;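 note: plate controls were DMSO wells with enzyme for no effect and wells without RNase T1 for full effect; inhibitors block cleavage so intact labeled substrate keeps polarization high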
* = called active by the depositor.

Results for CCN(CC)CCCNC(=O)c1cc2c(-c3cccc(OC)c3)nn(C)c2s1 ?
HNF4A DNA FP: 3; SENP1 FRET inh: 2; SUMO HTRF inh: 26; CSN deneddyl inh: 1; TPT1 inh: 37*; Rpn11 block: inactive; TPT1 inh confirm: 4; RNase T1 counter: 5

What do the screens show for `CN(C)CCCn1c(N)c(C#N)c2nc3ccccc3nc21`?
HNF4A DNA FP: 91; SENP1 FRET inh: -37; SUMO HTRF inh: 103*; CSN deneddyl inh: 20; TPT1 inh: 26*; TPT1 inh confirm: 30*; RNase T1 counter: 43*

Results for COc1ccc(O)c(/C=C2/SC(=S)N(Cc3ccccc3)C2=O)c1 ?
HNF4A DNA FP: 109; SENP1 FRET inh: -22; SUMO HTRF inh: -11; CSN deneddyl inh: 86; TPT1 inh: 93*; TPT1 inh confirm: 104*; RNase T1 counter: 103*

How did COc1ccc(NC(=O)c2[nH]c(C)c(C(C)=O)c2C)cc1S(=O)(=O)Nc1ccc(Br)cc1 do in these assays?
HNF4A DNA FP: 0; SENP1 FRET inh: -1; SUMO HTRF inh: -1; CSN deneddyl inh: -1; TPT1 inh: 2; Rpn11 block: inactive

What do the screens show for `CC(CCc1ccccc1)NC(=O)CCN1N=C(c2ccccc2)CCC1=O` (stereo not given)?
HNF4A DNA FP: 0; SENP1 FRET inh: 2; SUMO HTRF inh: 9; CSN deneddyl inh: -3; TPT1 inh: 0; Rpn11 block: inactive

Results for Cc1ccc(C)c(N(C(=O)c2csnn2)C(C(=O)NC2CCCCC2)c2ccccn2)c1 (stereo not given) ?
HNF4A DNA FP: 6; SENP1 FRET inh: 0; SUMO HTRF inh: 2; CSN deneddyl inh: -1; TPT1 inh: -1; Rpn11 block: inactive

How did CC(C)[C@H]1COC(NC2=N[C@@H](C(C)C)CO2)=N1 do in these assays?
HNF4A DNA FP: 3; SENP1 FRET inh: 4; SUMO HTRF inh: -17; CSN deneddyl inh: -4; TPT1 inh: -3; Rpn11 block: inactive

How did COc1ccc(C)c2sc(=NC(=O)c3cccc(N4C(=O)CCC4=O)c3)n(C)c12 do in these assays?
HNF4A DNA FP: 1; SENP1 FRET inh: 2; SUMO HTRF inh: 30; CSN deneddyl inh: 1; TPT1 inh: 38*; Rpn11 block: inactive; TPT1 inh confirm: -1; RNase T1 counter: 5

How did c1ccc(-n2cnnc2SCc2nc3ccccc3s2)cc1 do in these assays?
HNF4A DNA FP: 18; SENP1 FRET inh: -25; SUMO HTRF inh: 4; CSN deneddyl inh: 10; TPT1 inh: 33*; Rpn11 block: inactive; TPT1 inh confirm: 49*; RNase T1 counter: 61*

Results for CCn1c(SCc2nc3sc(C(=O)O)c(C)c3c(=O)[nH]2)nc2ccccc21 ?
HNF4A DNA FP: -1; SENP1 FRET inh: 40; SUMO HTRF inh: 55*; CSN deneddyl inh: 33; TPT1 inh: 31*; Rpn11 block: inactive; TPT1 inh confirm: 24*; RNase T1 counter: 27*

Results for Cc1cc(OC(=O)c2cc(Cl)ccc2Cl)c([N+](=O)[O-])c(=O)[nH]1 ?
HNF4A DNA FP: 0; SENP1 FRET inh: 3; SUMO HTRF inh: 11; CSN deneddyl inh: 2; TPT1 inh: 1; Rpn11 block: inactive

How did COC(=O)CSc1nc2sc3c(c2c(=O)n1-c1ccccc1)CCN(C)C3 do in these assays?
HNF4A DNA FP: 5; SENP1 FRET inh: -21; SUMO HTRF inh: 25; CSN deneddyl inh: 4; TPT1 inh: 6; Rpn11 block: inactive

How did O=C1NC(=Nc2ccccc2Cl)S/C1=C\c1cc([N+](=O)[O-])ccc1O do in these assays?
HNF4A DNA FP: 76*; SENP1 FRET inh: 32; SUMO HTRF inh: 8; CSN deneddyl inh: 108; TPT1 inh: 88*; TPT1 inh confirm: 99*; RNase T1 counter: 99*

How did COc1ccc(NC(=O)[C@@H]2[C@@H]3C(=O)N(C4CCCCC4)C(=O)[C@@H]3C3c4ccccc4C=CN32)cc1 (stereo not given in full) do in these assays?
HNF4A DNA FP: 14; SENP1 FRET inh: 24; SUMO HTRF inh: 30; CSN deneddyl inh: 9; TPT1 inh: 43*; Rpn11 block: inactive; TPT1 inh confirm: 50*; RNase T1 counter: 54*

How did COc1ccc(C2CC(c3ccccc3)=NN2c2ccc(/C=N/NC(=O)c3ccncc3)cc2)cc1 (stereo not given) do in these assays?
HNF4A DNA FP: 2; SENP1 FRET inh: -10; SUMO HTRF inh: 16; CSN deneddyl inh: 2; TPT1 inh: 66*; Rpn11 block: inactive; TPT1 inh confirm: 52*; RNase T1 counter: 68*

How did Cc1ccc2c(c1)C(O)(C1COC(C)(C)CC1=O)C(=O)N2C (stereo not given) do in these assays?
HNF4A DNA FP: 0; SENP1 FRET inh: 1; SUMO HTRF inh: 1; CSN deneddyl inh: 2; TPT1 inh: -3; Rpn11 block: inactive

Results for C[C@H](CO)N1C[C@H](C)[C@@H](CN(C)Cc2ccc3c(c2)OCO3)Oc2c(NC(=O)C3CC3)cccc2C1=O ?
HNF4A DNA FP: 0; SENP1 FRET inh: 0; CSN deneddyl inh: -1; Rpn11 block: inactive

How did O=Nc1c(O)ccc2cc(S(=O)(=O)O)ccc12 do in these assays?
HNF4A DNA FP: -10; SENP1 FRET inh: -5; CSN deneddyl inh: 5; Rpn11 block: inactive

How did CN(C)c1ccc(N=Cc2nc(-c3ccccc3)oc2OC(=O)c2cccc(Cl)c2)cc1 do in these assays?
HNF4A DNA FP: 1; SENP1 FRET inh: -26; SUMO HTRF inh: 4; CSN deneddyl inh: 6; TPT1 inh: 15

What do the screens show for `CC(=Nc1ccccc1O)c1sc2ccccc2c1O`?
HNF4A DNA FP: 38*; SENP1 FRET inh: -35; SUMO HTRF inh: -9; CSN deneddyl inh: 8; TPT1 inh: 104*; TPT1 inh confirm: 125*; RNase T1 counter: 126*

Results for Cn1cc(/C=C2\SC(=O)NC2=S)c2ccccc21 ?
HNF4A DNA FP: -39; SENP1 FRET inh: 3; SUMO HTRF inh: -8; CSN deneddyl inh: -75; TPT1 inh: -3; Rpn11 block: inactive

What do the screens show for `O=C1c2ccccc2S(=O)(=O)c2cc(N3CCC4(CC3)OCCO4)ccc21`?
TPT1 inh: 30*; TPT1 inh confirm: 45*; RNase T1 counter: 56*
